# ChEMBL document CHEMBL4028856, “Discovery of Small Molecules Targeting the Synergy of Cardiac Transcription Factors GATA4 and NKX2-5” (J Med Chem, 2017)
# Active and inactive are the calls of the source. The rule behind the calls is not given here.
# Molecular target: GATA4/NKX2-5 (Mus musculus, UniProt P42582+Q08369)
# Assay: Inhibition of mouse GATA4/NKX2-5 transcriptional synergy expressed in African green monkey COS-1 cells measured after 30 hrs by dual luciferase reporter gene assay
# Format: cell-based
# Conditions: not given
# Summary of the method: (§1)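 COS-1 cells co-transfected (Fugene 6, DNA:reagent 1:3) with p3xNKE-luc, Renilla pRL-TKd238 control, and pMT2-GATA4, pMT2-NKX2-5, both, or empty pMT2; DNA balanced with pMT2. Compounds added 6 h post-transfection in 0.1% DMSO, medium renewed at 24 h, lysis at 30 h. Dual-luciferase read-out, firefly/Renilla normalized to vehicle; duplicate wells.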
# GATA4/NKX2-5, sequence (Q08369 whole entry): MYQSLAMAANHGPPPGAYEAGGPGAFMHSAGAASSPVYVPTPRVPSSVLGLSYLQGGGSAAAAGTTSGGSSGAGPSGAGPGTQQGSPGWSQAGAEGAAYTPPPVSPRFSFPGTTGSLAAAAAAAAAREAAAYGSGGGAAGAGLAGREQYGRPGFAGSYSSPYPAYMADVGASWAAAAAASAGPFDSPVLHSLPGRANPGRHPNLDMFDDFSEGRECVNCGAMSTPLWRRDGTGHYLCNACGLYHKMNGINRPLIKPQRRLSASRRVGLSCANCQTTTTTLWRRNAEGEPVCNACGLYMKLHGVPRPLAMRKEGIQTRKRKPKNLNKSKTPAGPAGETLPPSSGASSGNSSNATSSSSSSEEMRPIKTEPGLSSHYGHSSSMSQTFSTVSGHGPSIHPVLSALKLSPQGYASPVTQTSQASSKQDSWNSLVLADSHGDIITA
# GATA4/NKX2-5, sequence (P42582 whole entry): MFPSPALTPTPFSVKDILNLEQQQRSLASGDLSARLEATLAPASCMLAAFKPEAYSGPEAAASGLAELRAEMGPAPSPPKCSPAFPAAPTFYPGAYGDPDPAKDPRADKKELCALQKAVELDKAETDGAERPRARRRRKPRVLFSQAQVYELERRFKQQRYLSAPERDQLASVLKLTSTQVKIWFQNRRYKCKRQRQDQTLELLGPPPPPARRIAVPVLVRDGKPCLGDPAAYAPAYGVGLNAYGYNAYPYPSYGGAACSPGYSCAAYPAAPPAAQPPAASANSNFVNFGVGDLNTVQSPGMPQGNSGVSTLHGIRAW
row,Compound,IC50
1,CCc1ccc(/C=C2\SC(=O)NC2=O)cc1,21 µM
2,CCN(CC)c1ccc(/C=N/n2c(S)nnc2C2CCCCC2)cc1,6 µM
3,Cc1onc(-c2ccccc2)c1C(=O)Nc1ccc(C#N)c(Cl)c1,16 µM
4,Cc1onc(-c2ccccc2)c1C(=O)Nc1ccc(C(C)(C)C)cc1,18 µM
5,c1ccc(-c2nonc2-c2ccccc2)cc1,50 µM
6,Cc1onc(-c2ccccc2)c1C(=O)Nc1cccc(C(=O)NC2CC2)c1,20 µM
7,CCOc1ccc(NC(=O)c2c(-c3ccccc3)noc2C)cc1,20 µM
8,COc1cccc(/C=N/n2c(SC)nnc2-c2ccccc2)c1OC,> 50 µM
9,COc1ccc(/C=N/n2c(SC)nnc2-c2ccccc2)cc1C,24 µM
10,CC(C)CNC(=O)c1ccc(NC(=O)c2ccccc2)cc1,> 50 µM
11,CCN1C(=O)S/C(=C\c2ccc(N3CCCC3)c(F)c2)C1=O,8 µM
12,CCOc1ccccc1/C=N/n1c(S)nnc1-c1ccccc1,8 µM
13,CCC(CC)C(=O)Nc1ccc(C(=O)NCC(C)C)cc1,> 50 µM
14,CCCOc1ccc(NC(=O)c2c(-c3ccccc3)noc2C)cc1,> 50 µM
15,CCNc1ccc(NC(=O)c2c(-c3ccccc3)noc2CO)cc1,> 50 µM
16,CCOc1ccc(/C=C2\SC(=O)N(CC)C2=O)cc1OCC,26 µM

row,Compound,IC50
1,Cc1onc(-c2ccccc2)c1C(=O)Nc1ccc(-c2nnc3n2CCCCC3)cc1,20 µM
2,Cc1onc(-c2ccccc2)c1C(=O)Nc1ccc(Sc2nccn2C)cc1,> 50 µM
3,Cc1onc(-c2ccccc2)c1C(=O)Nc1ccc(OC(F)(F)F)cc1,11 µM
4,Cc1onc(-c2ccccc2)c1C(=O)Nc1ccc(C(C)C)cc1,16 µM
5,CC(C)CCN1C(=O)S/C(=C\c2ccc(N(C)C)cc2)C1=O,10 µM
6,COc1cccc(/C=N/n2c(S)nnc2-c2ccccc2)c1OC,8 µM
7,Cc1onc(-c2ccccc2)c1C(=O)Nc1ccc2c(c1)OC1(CCCC1)O2,23 µM
8,CC(C)(C)c1ccc(/C=N/n2c(S)nnc2-c2ccncc2)cc1,7 µM
9,CC(C)COC(=O)c1ccc(NC(=O)c2cccs2)cc1,9 µM
10,CC(C)CNC(=O)c1ccc(NC(=O)C2CC2)cc1,23 µM
11,O=c1cc(-c2ccc(O)c(O)c2)oc2cc(O)cc(O)c12 [LUTEOLIN],22 µM
12,Cc1onc(-c2ccccc2)c1C(=O)Nc1ccc(-n2cnnn2)cc1,> 50 µM
13,CC(C)CNC(=O)c1ccc(NC(=O)C2CCCCC2)cc1,> 50 µM
14,O=c1cc(-c2ccc(O)cc2)oc2cc(O)cc(O)c12 [APIGENIN],24 µM
15,Cc1onc(-c2ccccc2)c1C(=O)Nc1cccc(S(=O)(=O)NCc2ccco2)c1,20 µM

# Second part, the molecule after the results:
row,IC50,Compound
1,30 µM,CC(C)(C)c1ccc(/C=N/n2c(S)nnc2-c2cccnc2)cc1
2,37 µM,Sc1nnc(-c2ccccc2)n1/N=C/c1ccc(OC2CCCC2)cc1
3,> 50 µM,Fc1cccc(/C=N/n2c(S)nnc2-c2ccccc2)c1
4,7 µM,CN(C)c1ccc(/C=N/n2c(S)nnc2-c2ccncc2)cc1
5,> 50 µM,CC(C)CNC(=O)c1ccc(NC(=O)c2cccs2)cc1
6,> 50 µM,COc1cccc(/C=N/n2c(S)nnc2-c2ccccc2)c1
7,> 50 µM,CCCOC(=O)c1ccc(NC(=O)c2c(-c3ccccc3)noc2C)cc1
8,> 50 µM,Cc1cccc(/C=N/n2c(S)nnc2-c2ccccc2)c1
9,13 µM,Sc1nnc(-c2ccccc2)n1/N=C/c1cccc(Oc2ccccc2)c1
10,10 µM,COc1ccc(/C=N/n2c(S)nnc2C2CCCCC2)cc1OCc1ccccc1
11,13 µM,Cc1onc(-c2ccccc2)c1C(=O)Nc1ccc(OC(C)C)cc1
12,37 µM,CC(C)COC(=O)c1ccc(NC(=O)CCC(=O)O)cc1
13,> 50 µM,CCN(CC)S(=O)(=O)c1cccc(NC(=O)c2c(-c3ccccc3)noc2C)c1
14,19 µM,CCN(CC)c1ccc(/C=N/n2c(S)nnc2-c2ccc(OC)cc2)cc1
15,20 µM,O=C1NC(=O)/C(=C/c2cccc([N+](=O)[O-])c2)S1
16,> 50 µM,CCN(CC)S(=O)(=O)c1cc(NC(=O)c2c(-c3ccccc3)noc2C)ccc1C
17,> 50 µM,CC(C)CNC(=O)c1ccc(NC(=O)C2CCCO2)cc1 (configuration not stated)
18,20 µM,Cc1onc(-c2ccccc2)c1C(=O)Nc1ccc(C(=O)OC(C)C)cc1
19,38 µM,Cc1onc(-c2ccccc2Cl)c1C(=O)Nc1ccc(N2CCOCC2)cc1
20,> 50 µM,COc1cccc(C(=O)Nc2ccc(C(=O)NCC(C)C)cc2)c1
21,> 50 µM,CCCC(=O)Nc1ccc(C(=O)NCC(C)C)cc1
22,> 50 µM,Cc1onc(-c2ccccc2)c1C(=O)Nc1ccc(N2CCCCC2)cc1
23,> 50 µM,CC(C)c1ccc(/C=N/n2c(S)nnc2-c2cccnc2)cc1

row,IC50,Compound
1,> 50 µM,CCN(CC)c1ccc(/C=N/n2c(S)nnc2-c2ccccc2)c(OC)c1
2,32 µM,CCC(C)c1ccc(NC(=O)c2c(-c3ccccc3)noc2C)cc1 (configuration not stated)
3,11 µM,COc1ccc(/C=N/n2c(S)nnc2-c2ccccc2)cc1C
4,20 µM,C=CCc1cccc(/C=N/n2c(S)nnc2-c2ccccc2)c1O
5,42 µM,CC(C)CNC(=O)c1ccc(NC(=O)C(F)(F)F)cc1
6,> 50 µM,Cc1nc(-c2ccc(NC(=O)c3c(-c4ccccc4)noc3C)cc2)cs1
7,33 µM,Cc1onc(-c2ccccc2)c1C(=O)Nc1cccc(S(=O)(=O)N2CCCC2)c1
8,> 50 µM,CC(C)COC(=O)c1ccc(NC(=O)COc2ccccc2Cl)cc1
9,> 50 µM,Cc1onc(-c2ccccc2)c1C(=O)Nc1ccc(Oc2ccccc2)cc1
10,22 µM,Cc1onc(-c2ccccc2Cl)c1C(=O)Nc1ccc(C(C)(C)C)cc1
11,> 50 µM,CCCCOc1ccc(/C=N/n2c(S)nnc2CC)cc1
12,17 µM,Cc1onc(-c2ccccc2)c1C(=O)Nc1ccc2c(c1)CCC2
13,50 µM,O=C(O)/C(=C/c1ccccc1)c1c(F)c(F)c(F)c(F)c1F
14,30 µM,CCOc1ccc(/C=N/n2c(SC)nnc2-c2ccccc2)cc1OCC
15,7 µM,CCOc1ccc(/C=N/n2c(S)nnc2C2CCCCC2)cc1
16,5 µM,CCOc1ccc(/C=C2\SC(=O)N(CC)C2=O)cc1
17,> 50 µM,Cc1ccc(C(=O)Nc2ccc(C(=O)OCC(C)C)cc2)cc1C
18,28 µM,Cc1onc(-c2ccccc2)c1C(=O)Nc1cccc(S(=O)(=O)NC2=NC=CC2)c1
19,> 50 µM,Cc1onc(-c2ccccc2)c1C(=O)Nc1ccc(S(=O)(=O)N2CCOCC2)cc1
20,> 50 µM,Cc1onc(-c2ccccc2)c1C(=O)Nc1ccc(N2CCOCC2)cc1
21,20 µM,CCC(C)c1ccc(NC(=O)c2c(-c3ccccc3Cl)noc2C)cc1 (configuration not stated)
22,28 µM,Cc1onc(-c2ccccc2)c1C(=O)Nc1ccc(S(=O)(=O)Nc2ncccn2)cc1

# Molecular target: GATA4/NKX2-5 (Mus musculus) (UniProt Q08369+P42582)
# Assay: Inhibition of mouse GATA4/NKX2-5 transcriptional synergy expressed in African green monkey COS-1 cells at 20 uM measured after 30 hrs by dual luciferase reporter gene assay
# Format: cell-based
# Conditions: 5 uM, in the assay text read “5 uM” for “20 uM”
# Summary of the method: as §1
row,inhibition,Compound
1,Active,CCOc1ccc(/C=C2\SC(=O)N(CC)C2=O)cc1

# Molecular target: T1, GATA4/NKX2-5 (Rattus norvegicus) (UniProt P46152+O35767)
# Assay: Inhibition of GATA4/NKX2-5 interaction in neonatal rat ventricular cardiomyocytes assessed as decrease in endothelin-1 induced mRNA level of BNP at 20 uM preincubated for 1 hr followed by endothelin-1 addition measured after 23 hrs by real-time PCR analysis
# Conditions: not given
# Summary of the method: (§2)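 Neonatal rat ventricular myocytes (2–4-day-old Sprague-Dawley or Wistar), preplated, seeded on 6-well plates, moved to complete serum-free medium next day and cultured 24 h. Compounds (10–100 μM) added 1 h before 100 nM endothelin-1 or none; ANP and BNP mRNA quantified by RT-PCR at 24 h, normalized to 18S RNA, relative to vehicle; mean ± SD, n = 3–6.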
row,inhibition,Compound
1,Active,Cc1onc(-c2ccccc2)c1C(=O)Nc1ccc(OC(F)(F)F)cc1

# Molecular target: T1, GATA4/NKX2-5 (Rattus norvegicus)
# Assay: Inhibition of GATA4/NKX2-5 interaction in neonatal rat ventricular cardiomyocytes assessed as decrease in endothelin-1 induced mRNA level of ANP at 20 uM preincubated for 1 hr followed by endothelin-1 addition measured after 23 hrs by real-time PCR analysis
# Conditions: not given
# Summary of the method: as §2
row,inhibition,Compound
1,Active,Cc1onc(-c2ccccc2)c1C(=O)Nc1ccc(OC(C)C)cc1
2,Active,Cc1onc(-c2ccccc2)c1C(=O)Nc1ccc(OC(F)(F)F)cc1
3,Active,CC(C)COC(=O)c1ccc(NC(=O)c2cccs2)cc1

row,Compound,inhibition
1,Cc1onc(-c2ccccc2)c1C(=O)Nc1ccc(C#N)c(Cl)c1,Active
